Data from ChEMBL document CHEMBL4715780, “Biological evaluation of tetracationic compounds based on two 1,4-diazabicyclo[2.2.2]octane moieties connected by different linkers” (Bioorg Med Chem, 2016).

Assays:
Pseudomonas aeruginosa [1] = experiment: Bactericidal activity against Pseudomonas aeruginosa ATCC 9027 assessed as reduction in colony forming unit at 2.5 ug/ml measured at 22 hrs by time kill assay relative to control; assay type: functional; design: scale not given: the % may be the effect or the level left; conditions: dose 2.5 µg/ml
How it was run: (§1)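 Overnight Pseudomonas aeruginosa culture adjusted in Mueller–Hinton broth to about 2.5 × 10⁵ CFU/mL. Compound added at 2.5, 5 or 10 µg/mL, then incubated at 37 °C with shaking (580 rpm) for 22 h. Viable colonies counted on plates at 2, 4, 6, 8 and 22 h. Quantification limit 100 CFU/mL; triplicate.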

Pseudomonas aeruginosa [2] = experiment: Bactericidal activity against Pseudomonas aeruginosa ATCC 9027 assessed as reduction in colony forming unit at 10 ug/ml measured at 22 hrs by time kill assay relative to control; assay type: functional; design: scale not given: the % may be the effect or the level left; conditions: dose 10 µg/ml; how it was run: as §1
Staphylococcus aureus [3] = experiment: Bactericidal activity against […] Staphylococcus aureus ATCC 25923 assessed as colony forming unit at 1.25 ug/ml measured at 4 hrs by time kill assay (reference value: 7.8 x 10^6 CFU/ml); assay type: functional; conditions: dose 1.25 µg/ml
How it was run: (§2)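 S. aureus overnight culture was adjusted in MHB to ~8 × 10⁵ CFU/mL. Compound was added and the mixture incubated at 37 °C with shaking (580 rpm) for 22 h. Aliquots were plated for colony counts at 2, 4, 6, 8 and 22 h, with a quantification limit of 100 CFU/mL. Runs were done in triplicate.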

[4] = Cytotoxicity against HEK293T cells assessed as reduction in cell viability measured after 24 hrs by MTT assay; assay type: cell-based, HEK-293T; conditions: human
How it was run: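 HEK293T or MCF-7 cells in IMDM with 10% FBS, seeded at 20,000 per well and grown overnight. Compounds at […] in fresh medium for 24 h at 37 °C, 5% CO₂. MTT then added for 4 h, precipitate dissolved overnight in SDS-HCl, absorbance read at 570 nm. Viability expressed relative to untreated cells, giving CC₅₀. Duplicate wells, at least two independent repeats.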

Citrobacter freundii = experiment: Antibacterial activity against Citrobacter freundii ATCC 8090 assessed as concentration required to inhibit visible growth by CLSI protocol based serial microdilution method; assay type: functional
Staphylococcus aureus [5] = experiment: Bactericidal activity against […] Staphylococcus aureus ATCC 25923 assessed as colony forming unit at 2.5 ug/ml measured at 6 hrs by time kill assay (reference value: 1.2 x 10^6 CFU/ml); assay type: functional; conditions: dose 2.5 µg/ml; how it was run: as §2
Proteus vulgaris = experiment: Antibacterial activity against Proteus vulgaris ATCC 6380 assessed as bacterial growth inhibition by CLSI protocol based serial microdilution method; assay type: functional
Escherichia coli = experiment: Antibacterial activity against Escherichia coli ATCC 25922 assessed as bacterial growth inhibition by CLSI protocol based serial microdilution method; assay type: functional
Staphylococcus aureus [6] = experiment: Antibacterial activity against methicillin-resistant Staphylococcus aureus CEMTC 707 assessed as concentration required to inhibit visible growth by CLSI protocol based serial microdilution method; assay type: functional
Staphylococcus aureus [7] = experiment: Antibacterial activity against methicillin-resistant Staphylococcus aureus CEMTC 675 assessed as concentration required to inhibit visible growth by CLSI protocol based serial microdilution method; assay type: functional
[8] = Selectivity index, ratio of CC50 for HEK293T cells assessed as reduction in cell viability measured after 24 hrs by MTT assay to MIC for Citrobacter freundii ATCC 8090 assessed as bacterial growth inhibition by CLSI protocol based serial microdilution method; assay type: toxicity; conditions: human, read-out: Selectivity Index
Staphylococcus aureus [9] = experiment: Bactericidal activity against […] Staphylococcus aureus ATCC 25923 assessed as colony forming unit at 2.5 ug/ml measured at 22 hrs by time kill assay (reference value: 2.9 x 10^9 CFU/ml); assay type: functional; conditions: dose 2.5 µg/ml; how it was run: as §2
Staphylococcus aureus [10] = experiment: Bactericidal activity against […] Staphylococcus aureus ATCC 25923 assessed as colony forming unit at 5 ug/ml measured at 22 hrs by time kill assay (reference value: 2.9 x 10^9 CFU/ml); assay type: functional; conditions: dose 5 µg/ml; how it was run: as §2
Pseudomonas aeruginosa [11] = experiment: Bactericidal activity against Pseudomonas aeruginosa ATCC 9027 assessed as colony forming unit at 5 ug/ml measured at 2 hrs by time kill assay (reference value: 3.6 x 10^5 CFU/ml); assay type: functional; conditions: dose 5 µg/ml; how it was run: as §1
Pseudomonas aeruginosa [12] = experiment: Bactericidal activity against Pseudomonas aeruginosa ATCC 9027 assessed as colony forming unit at 5 ug/ml measured at 6 hrs by time kill assay (reference value: 10^8 CFU/ml); assay type: functional; conditions: dose 5 µg/ml; how it was run: as §1
Staphylococcus aureus [13] = experiment: Bactericidal activity against […] Staphylococcus aureus ATCC 25923 assessed as colony forming unit at 5 ug/ml measured at 2 hrs by time kill assay (reference value: 10^6 CFU/ml); assay type: functional; conditions: dose 5 µg/ml; how it was run: as §2
Pseudomonas aeruginosa [14] = experiment: Bactericidal activity against Pseudomonas aeruginosa ATCC 9027 assessed as reduction in colony forming unit at 5 ug/ml measured at 8 hrs by time kill assay relative to control; assay type: functional; design: scale not given: the % may be the effect or the level left; conditions: dose 5 µg/ml; how it was run: as §1
Pseudomonas aeruginosa [15] = experiment: Bactericidal activity against Pseudomonas aeruginosa ATCC 9027 assessed as colony forming unit at 5 ug/ml measured at 8 hrs by time kill assay (reference value: 2.7 x 10^8 CFU/ml); assay type: functional; conditions: dose 5 µg/ml; how it was run: as §1
Pseudomonas aeruginosa [16] = experiment: Bactericidal activity against Pseudomonas aeruginosa ATCC 9027 assessed as colony forming unit at 2.5 ug/ml measured at 4 hrs by time kill assay (reference value: 1.2 x 10^7 CFU/ml); assay type: functional; conditions: dose 2.5 µg/ml; how it was run: as §1
Staphylococcus aureus [17] = experiment: Antibacterial activity against methicillin-resistant Staphylococcus aureus CEMTC 675 assessed as bacterial growth inhibition by CLSI protocol based serial microdilution method; assay type: functional
Staphylococcus aureus [18] = experiment: Antibacterial activity against […] Staphylococcus aureus ATCC 25923 assessed as concentration required to inhibit visible growth by CLSI protocol based serial microdilution method; assay type: functional
Staphylococcus aureus [19] = experiment: Bactericidal activity against […] Staphylococcus aureus ATCC 25923 assessed as colony forming unit at 5 ug/ml measured at 6 hrs by time kill assay (reference value: 1.2 x 10^6 CFU/ml); assay type: functional; conditions: dose 5 µg/ml; how it was run: as §2
[20] = Selectivity index, ratio of CC50 for HEK293T cells assessed as reduction in cell viability measured after 24 hrs by MTT assay to MIC for Salmonella enterica ATCC 14028 assessed as bacterial growth inhibition by CLSI protocol based serial microdilution method; assay type: toxicity; conditions: human, read-out: Selectivity Index
[21] = Cytotoxicity against MDCK cells assessed as cell death incubated for 48 hrs by MTT assay; assay type: cell-based, Canis lupus familiaris; conditions: dog
Salmonella typhimurium = experiment: Antibacterial activity against Salmonella enterica ATCC 14028 assessed as concentration required to inhibit visible growth by CLSI protocol based serial microdilution method; assay type: functional, Salmonella enterica subsp. enterica serovar Typhimurium
Pseudomonas aeruginosa [22] = experiment: Bactericidal activity against Pseudomonas aeruginosa ATCC 9027 assessed as reduction in colony forming unit at 2.5 ug/ml measured at 6 hrs by time kill assay relative to control; assay type: functional; design: scale not given: the % may be the effect or the level left; conditions: dose 2.5 µg/ml; how it was run: as §1
Staphylococcus aureus [23] = experiment: Antibacterial activity against methicillin-resistant Staphylococcus aureus CEMTC 1695 assessed as concentration required to inhibit visible growth by CLSI protocol based serial microdilution method; assay type: functional
Pseudomonas aeruginosa [24] = experiment: Bactericidal activity against Pseudomonas aeruginosa ATCC 9027 assessed as colony forming unit at 2.5 ug/ml measured at 8 hrs by time kill assay (reference value: 2.7 x 10^8 CFU/ml); assay type: functional; conditions: dose 2.5 µg/ml; how it was run: as §1

Row | SMILES | Activity (Pseudomonas aeruginosa [1]) | Activity (Pseudomonas aeruginosa [2]) | Activity (Staphylococcus aureus [3]) [CFU/ml] | CC50 at 24 h [4] [µg/mL] | MBC (Citrobacter freundii) [µg/mL] | Activity (Staphylococcus aureus [5]) [CFU/ml] | MIC (Proteus vulgaris) [µg/mL] | MIC (Escherichia coli) [µg/mL] | MBC (Staphylococcus aureus [6]) [µg/mL] | MBC (Staphylococcus aureus [7]) [µg/mL] | selectivity ratio at 24 h [8] | Activity (Staphylococcus aureus [9]) [CFU/ml] | Activity (Staphylococcus aureus [10]) [CFU/ml] | Activity (Pseudomonas aeruginosa [11]) [CFU/ml] | Activity (Pseudomonas aeruginosa [12]) [CFU/ml] | Activity (Staphylococcus aureus [13]) [CFU/ml] | Activity (Pseudomonas aeruginosa [14]) | Activity (Pseudomonas aeruginosa [15]) [CFU/ml] | Activity (Pseudomonas aeruginosa [16]) [CFU/ml] | MIC (Staphylococcus aureus [17]) [µg/mL] | also measured
1 | CCCCCCCCCCCC[N+]12CC[N+](CCC[N+]34CC[N+](CCCCCCCCCCCC)(CC3)CC4)(CC1)CC2 | >=99.9% | >=99.9% | <100 | 6.5 | 3.1 | <100 | 100 | 1.6 | 1 | 1 | 4 | <100 | <100 | <100 | <100 | <100 | >=99.9% | <100 | <100 | 0.5 | MBC (Staphylococcus aureus [18]): 1.2 µg/mL; Activity (Staphylococcus aureus [19]): <100 CFU/ml; selectivity ratio at 24 h [20]: 4; CC50 at 48 h [21]: 12.8 µg/mL; MBC (Salmonella typhimurium): 3.1 µg/mL; Activity (Pseudomonas aeruginosa [22]): >=99.9%; MBC (Staphylococcus aureus [23]): 1 µg/mL; Activity (Pseudomonas aeruginosa [24]): <100 CFU/ml
2 | CCCCCCCCCCCC[N+]12CC[N+](Cc3ccccc3C[N+]34CC[N+](CCCCCCCCCCCC)(CC3)CC4)(CC1)CC2 | >=99.9% | >=99.9% | <100 | 4 | 1.6 | <100 | 100 | 1.6 | 1 | 1 | 3 | <100 | <100 | 130 | <100 | <100 | >=99.9% | <100 | 1300 | 0.5 | MBC (Staphylococcus aureus [18]): 1.2 µg/mL; Activity (Staphylococcus aureus [19]): <100 CFU/ml; selectivity ratio at 24 h [20]: 3; CC50 at 48 h [21]: 1.9 µg/mL; MBC (Salmonella typhimurium): 3.1 µg/mL; Activity (Pseudomonas aeruginosa [22]): >=99.9%; MBC (Staphylococcus aureus [23]): 1 µg/mL; Activity (Pseudomonas aeruginosa [24]): 300 CFU/ml
